Reference: ChEMBL document CHEMBL2331435, “Structure-activity relationship study of vitamin k derivatives yields highly potent neuroprotective agents” (J Med Chem, 2013)
Active and inactive are the calls of the source. The calls are words filed in the database; no cut-off is given here.

Columns and labels:
[1] = test system: Radical scavenging activity; experiment: Antioxidant activity assessed as DPPH free radical scavenging activity at 20 uM; type: functional
Procedure, shortened: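 Test agents at 20 μM final, added to 100 μM DPPH in methanol; absorbance at 517 nm monitored immediately for 10 min. Trolox and ascorbic acid served as positive controls, and the rate of absorbance loss was taken as antioxidant potency.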

[2] = Neurotoxicity in mouse HT22 cells assessed as cell viability after 24 hrs by MTS assay; type: toxicity, cell-based, HT-22; details: read-out: TC50
Procedure, shortened: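 HT22 cells were seeded at 5.0 × 10^3 per well, cultured overnight, and treated with a range of compound concentrations without glutamate for 24 h. MTS was added for 2 h and absorbance read at 490 nm. Viability was expressed as percent of untreated cells, and TC50 was fit from titration curves (7- or 12-point, n = 3–4).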

[3] = test system: HT-22; experiment: Neuroprotective activity in mouse HT22 cells assessed as prevention from glutamate-induced oxidative cell death by MTS assay; type: functional
Procedure, shortened: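 HT22 cells grown in high-glucose DMEM with 10% FBS and antibiotic-antimycotic at 37°C, 5% CO2. Seeded at 5.0 × 10^3 cells/well overnight, then given 10 mM glutamate (final) plus compound from DMSO stock. MTS added 24 h after treatment, 2 h at 37°C, A490 read. Viability taken as % of untreated cells. PC50 from 12-point titrations; experiments repeated at least four times.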

[4] = Therapeutic index, ratio of cytotoxic TC50 for mouse HT22 cells to neuroprotective PD50 for mouse HT22 cells; type: cell-based, HT-22; details: read-out: TI
[5] = test system: HT-22; experiment: Neuroprotective activity in mouse HT22 cells assessed as reduction of glutamate-induced mitochondrial fragmentation at 250 nM after 8 hrs by Mitotracker DR staining-based fluorescence microscopic analysis; type: functional, cell-based
Procedure, shortened: (§1)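 HT22 cells were given 10 mM glutamate plus compound for 8 h, then co-stained with MitoSOX Red (5 μM final) and Mitotracker Deep Red (10 nM final) for 20 min. Cells were washed twice with HBSS and imaged live by fluorescence microscopy in HBSS.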

[6] = test system: Mus musculus; experiment: Toxicity in BALB/cByJ mouse assessed as outward signs of distress at 50 mg/kg, ip daily for 3 weeks measured 2 hrs after final injection; type: organism-based; design: dose 50 mg/kg, route intraperitoneal; details: in vivo
[7] = molecular target: T1, Serine/threonine-protein phosphatase PGAM5, mitochondrial (Mus musculus) (UniProt Q8BX10); experiment: Inhibition of glutamate-induced increase in lower band of PGAM5 in mouse HT22 cells at 125 nM after 16 hrs by Western blotting analysis; type: cell-based; details: HT-22
T1 sequence (whole entry): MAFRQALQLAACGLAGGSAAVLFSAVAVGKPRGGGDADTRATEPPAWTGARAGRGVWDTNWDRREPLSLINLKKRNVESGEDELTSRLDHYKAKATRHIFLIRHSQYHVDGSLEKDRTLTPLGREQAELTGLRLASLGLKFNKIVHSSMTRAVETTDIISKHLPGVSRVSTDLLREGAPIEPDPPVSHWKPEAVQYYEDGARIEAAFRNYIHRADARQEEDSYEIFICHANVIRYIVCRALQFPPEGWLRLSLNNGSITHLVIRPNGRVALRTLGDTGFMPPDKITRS
Procedure, shortened: (§2)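 HT22 cells were treated with 10 mM glutamate plus compound for 16 h, harvested, and lysed in low-salt buffer (50 mM Tris-HCl pH 7.4, 150 mM NaCl, 10% glycerol, Triton X-100, protease/phosphatase inhibitors) for 30 min with a brief sonication. Lysates were run on 4–12% gels and immunoblotted for phospho-Drp1 Ser637, total Drp1, PGAM5, actin and α-tubulin, then analyzed by densitometry.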

[8] = test system: Mus musculus; experiment: Toxicity in BALB/cByJ mouse assessed as outward signs of pain at 50 mg/kg, ip daily for 3 weeks measured 2 hrs after final injection; type: organism-based; design: dose 50 mg/kg, route intraperitoneal; details: in vivo
[9] = test system: HT-22; experiment: Antioxidant activity in mouse HT22 cells assessed as reduction in glutamate-induced upregulation of HO1 gene expression at 250 nM after 16 hrs by qRT-PCR analysis relative to glutamate-treated control; type: functional, cell-based
Procedure, shortened: (§3)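 HT22 cells were seeded at 3.0 × 10^5 per well and cultured overnight, then treated with or without 10 mM glutamate plus compound (DMSO stock) for 16 h. Cells were trypsinized and washed in cold Ca/Mg-free HBSS. HO-1 and NQO-1 mRNA were measured by qRT-PCR with β2-microglobulin as reference gene, and fold change was calculated by the Livak method.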

[10] = test system: Mus musculus; experiment: Toxicity in BALB/cByJ mouse assessed as weight loss at 50 mg/kg, ip daily for 3 weeks measured 2 hrs after final injection; type: organism-based; design: dose 50 mg/kg, route intraperitoneal; details: in vivo
[11] = test system: Mus musculus; experiment: Toxicity in BALB/cByJ mouse assessed as biochemical parameters at 50 mg/kg, ip daily for 3 weeks measured 2 hrs after final injection; type: organism-based; design: dose 50 mg/kg, route intraperitoneal; details: in vivo
[12] = test system: HT-22; experiment: Neuroprotective activity in mouse HT22 cells assessed as reduction of glutamate-induced mitochondrial superoxide generation at 250 nM after 8 hrs by MitoSOX RED staining-based fluorescence microscopic analysis; type: functional, cell-based; procedure, shortened: as §1
[13] = molecular target: Dynamin-1-like protein (Mus musculus) (UniProt Q8K1M6); experiment: Inhibition of glutamate-induced decrease in DRP1 phosphorylation at serine 637 in mouse HT22 cells at 125 nM after 16 hrs by Western blotting analysis; type: cell-based; details: HT-22; procedure, shortened: as §2
Chain of Dynamin-1-like protein (Mus musculus) (Q8K1M6 whole entry): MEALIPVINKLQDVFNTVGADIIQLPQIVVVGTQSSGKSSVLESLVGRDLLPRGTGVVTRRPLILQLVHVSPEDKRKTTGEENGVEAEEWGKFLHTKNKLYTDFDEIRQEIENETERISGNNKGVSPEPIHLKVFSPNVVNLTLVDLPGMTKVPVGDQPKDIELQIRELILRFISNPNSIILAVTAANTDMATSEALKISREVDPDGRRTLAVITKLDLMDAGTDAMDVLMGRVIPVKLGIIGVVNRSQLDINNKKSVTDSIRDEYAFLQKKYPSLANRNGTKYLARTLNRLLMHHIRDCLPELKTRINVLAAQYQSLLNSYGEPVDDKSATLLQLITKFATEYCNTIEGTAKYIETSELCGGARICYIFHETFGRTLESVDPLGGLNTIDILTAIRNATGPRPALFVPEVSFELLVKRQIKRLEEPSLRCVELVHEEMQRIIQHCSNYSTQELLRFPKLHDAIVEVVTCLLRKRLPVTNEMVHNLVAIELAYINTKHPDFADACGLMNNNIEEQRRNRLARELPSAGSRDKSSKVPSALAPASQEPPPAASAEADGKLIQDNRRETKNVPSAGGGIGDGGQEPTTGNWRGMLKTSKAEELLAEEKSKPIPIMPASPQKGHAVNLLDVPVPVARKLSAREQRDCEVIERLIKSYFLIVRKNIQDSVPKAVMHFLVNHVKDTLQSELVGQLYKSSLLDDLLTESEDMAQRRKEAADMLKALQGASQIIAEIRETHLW

[14] = test system: HT-22; experiment: Antioxidant activity in mouse HT22 cells assessed as upregulation of HO1 protein expression 8 hrs by Western blotting analysis; type: functional, cell-based
[15] = test system: HT-22; experiment: Antioxidant activity in mouse HT22 cells assessed as reduction in glutamate-induced upregulation of HO1 gene expression at 250 nM after 16 hrs by qRT-PCR analysis relative to untreated control; type: functional, cell-based; procedure, shortened: as §3
[16] = test system: HT-22; experiment: Antioxidant activity in mouse HT22 cells assessed as reduction in glutamate-induced upregulation of NQO1 gene expression at 250 nM after 16 hrs by qRT-PCR analysis relative to glutamate-treated control; type: functional, cell-based; procedure, shortened: as §3
[17] = test system: HT-22; experiment: Antioxidant activity in mouse HT22 cells assessed as upregulation of HO1 gene expression at 250 nM after 16 hrs by qRT-PCR analysis in the absence of glutamate; type: functional, cell-based; procedure, shortened: as §3
[18] = test system: HT-22; experiment: Antioxidant activity in mouse HT22 cells assessed as prevention of glutamate-induced intracellular accumulation of free radicals at 250 nM after 8 hrs by spectrofluorometric analysis; type: functional, cell-based
Procedure, shortened: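 HT22 cells were seeded at 5.0 × 10^3 per well and cultured overnight, then given 10 mM glutamate plus compound for 8 h. Rho123 was added at 5 μM final for 20 min, cells were washed twice with HBSS, and oxidized Rho123 fluorescence was read at 500 nm excitation and 536 nm emission.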

[19] = test system: HT-22; experiment: Neuroprotective activity in mouse HT22 cells assessed as prevention from tBuOOH-induced oxidative cell death after 3 hrs by MTS assay; type: functional, cell-based
Procedure, shortened: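 HT22 cells were seeded at 5.0 × 10^3 per well and cultured overnight, then exposed to 50 μM t-BuOOH (final) plus compound for 3 h. Medium was removed, cells were washed with HBSS and returned to normal medium. MTS was added 24 h after initial treatment, absorbance was read at 490 nm after 2 h, and viability was expressed as percent of untreated cells.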

[20] = test system: HT-22; experiment: Antioxidant activity in mouse HT22 cells assessed as upregulation of NQO1 protein expression 8 hrs by Western blotting analysis; type: functional, cell-based
[21] = test system: HT-22; experiment: Antioxidant activity in mouse HT22 cells assessed as upregulation of NQO1 gene expression at 250 nM after 16 hrs by qRT-PCR analysis in the absence of glutamate; type: functional, cell-based; procedure, shortened: as §3
[22] = test system: HT-22; experiment: Antioxidant activity in mouse HT22 cells assessed as prevention of glutamate-induced GSH depletion at 5 uM; type: functional, cell-based
Procedure, shortened: (§4)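 HT22 cells were exposed to 10 mM glutamate plus compound (DMSO stock) for 8 h. Total glutathione (reduced plus oxidized) in the supernatant of the cell homogenate was measured with a glutathione reductase enzymatic recycling kit. GSH reacts with DTNB to give TNB, read at 405 nm.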

[23] = test system: HT-22; experiment: Antioxidant activity in mouse HT22 cells assessed as prevention of glutamate-induced GSH depletion at 50 uM; type: functional, cell-based; procedure, shortened: as §4

| SMILES | CC50 at 24 h [2] [µM] | PD50 [3] [nM] | selectivity ratio [4] | also measured |
| --- | --- | --- | --- | --- |
| O=C1O[C@H]([C@@H](O)CO)C(O)=C1O | – | – | – | Activity [1]: Active |
| O=C1C=C(Nc2ccccc2)C(=O)c2ccccc21 | 7 | 64 | 109 | – |
| Cc1ccc(CNC2=CC(=O)c3ccccc3C2=O)cc1 | > 100 | 66 | > 1520 | – |
| O=C1C=C(NCC2CCCCC2)C(=O)c2ccccc21 | > 100 | 54 | > 1850 | – |
| C#CCNC1=CC(=O)c2ccccc2C1=O | 53 | 120 | 442 | – |
| CC1=C(C)C(=O)c2ccccc2C1=O | 30 | – | 254 | – |
| CN(C)C1=CC(=O)c2ccccc2C1=O | > 100 | 246 | > 407 | – |
| O=C1C=C(NCc2ccncc2)C(=O)c2ccccc21 | 80 | 72 | 1110 | – |
| CN(Cc1ccccc1)C1=CC(=O)c2ccccc2C1=O | > 100 | – | 781 | – |
| O=C1C=C(NCc2ccccc2)C(=O)c2ccccc21 | > 100 | 88 | > 1140 | Activity [5]: Active; Activity [6]: Non-toxic; inhibition [7]: Active; Activity [8]: Non-toxic; Activity [9]: Active; Activity [10]: Non-toxic; Activity [11]: Non-toxic; Activity [12]: Active; inhibition [13]: Active; Activity [14]: inactive; Activity [15]: inactive; Activity [16]: inactive; Activity [17]: inactive; Activity [18]: Active; Activity [19]: Active; Activity [1]: inactive; Activity [20]: inactive; Activity [21]: inactive |
| O=C(O)C1=CC(=O)c2ccccc2C1=O | > 100 | – | 140 | – |
| COc1ccc(CNC2=CC(=O)c3ccccc3C2=O)cc1 | > 100 | – | 877 | – |
| O=C1C=C(NCc2ccc(Cl)c(Cl)c2)C(=O)c2ccccc21 | > 100 | 46 | > 2170 | – |
| O=C1C=C(NCc2ccc(Cl)cc2)C(=O)c2ccccc21 | > 100 | 59 | > 1700 | – |
| O=C1C=C(O)C(=O)c2ccccc21 [LAWSONE] | > 100 | – | 100 | – |
| CCNC1=CC(=O)c2ccccc2C1=O | 81 | – | 106 | – |

| SMILES | CC50 at 24 h [2] [µM] | PD50 [3] [nM] | selectivity ratio [4] | also measured |
| --- | --- | --- | --- | --- |
| CC(C)NC1=CC(=O)c2ccccc2C1=O | 46 | – | 27 | – |
| COC1=C(OC)C(=O)C(CCCCCCCCCCO)=C(C)C1=O | – | – | – | Activity [22]: inactive |
| O=C1C=C(NCc2ccccn2)C(=O)c2ccccc21 | 50 | – | 54 | – |
| COC(=O)c1ccc(CNC2=CC(=O)c3ccccc3C2=O)cc1 | > 100 | – | 431 | – |
| O=C1C=CC(=O)c2ccccc21 [NAPHTHOQUINONE] | 19 | – | 12 | – |
| O=C1C=C(NC2CCCC2)C(=O)c2ccccc21 | 44 | – | 108 | – |
| CN1C(=O)C(Cc2c[nH]c3ccccc23)NC1=S (stereo not given) | – | – | – | Activity [23]: inactive |
| CC1=CC(=O)c2ccccc2C1=O [MENADIONE] | 19 | 797 | 24 | – |
| NC1=CC(=O)c2ccccc2C1=O | 49 | 61 | 803 | – |
| CNC1=CC(=O)c2ccccc2C1=O | > 100 | – | 74 | – |
| CCCNC1=CC(=O)c2ccccc2C1=O | 30 | – | 91 | – |
| O=C1C=C(NCc2cccc(C(F)(F)F)c2)C(=O)c2ccccc21 | > 100 | 45 | > 2220 | – |
| O=C1C=C(NCc2cccnc2)C(=O)c2ccccc21 | 37 | – | 172 | – |
| COC1=C(OC)C(=O)C(C/C=C(\C)CC/C=C(\C)CC/C=C(\C)CC/C=C(\C)CC/C=C(\C)CC/C=C(\C)CC/C=C(\C)CC/C=C(\C)CC/C=C(\C)CCC=C(C)C)=C(C)C1=O | – | – | – | Activity [19]: inactive |
| CC1=C(N)C(=O)c2ccccc2C1=O | 54 | – | 31 | – |
| O=C1C=C(NCCc2ccccc2)C(=O)c2ccccc21 | > 100 | – | 171 | – |
